Results from ChEMBL document CHEMBL1828528, “Acyclic nucleoside thiophosphonates as potent inhibitors of HIV and HBV replication” (Eur J Med Chem, 2011).
Active and inactive are the calls of the source. No cut-off for these calls is given here.

How the values were obtained:
[1] = tested on: Respiratory syncytial virus; test: Antiviral activity against Respiratory syncytial virus infected in HeLa cells assessed as inhibition of virus-induced cytopathic effect up to 200 uM measured on day 3 post infection by microscopic analysis; assay type: functional, organism-based
How it was run: (§1)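 HeLa monolayers at confluency infected with 100 CCID50 of virus. Compound dilutions up to 200 μM added after 1–2 h adsorption. Cytopathic effect recorded microscopically on day 3 relative to untreated controls.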

[2] = tested on: Human immunodeficiency virus 1; test: Antiviral activity against HIV1 clade D isolate 1649 infected in human H9 cells assessed as inhibition of viral replication; assay type: functional, organism-based; conditions: Human immunodeficiency virus 1, clade D isolate 1649, H9
How it was run: (§2)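 H9 cells infected with HIV-1 clinical isolates of clades A, B, C, D, A/E, F and G, in the presence of graded compound concentrations. EC50 is the concentration reducing viral replication by 50%.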

[3] = tested on: Human immunodeficiency virus 1; test: Antiviral activity against 6250 TCID50 wild type HIV1 LAI infected in human H9 cells assessed as reduction in viral replication measured on day 7 post infection by reverse transcriptase activity; assay type: functional, organism-based; conditions: Human immunodeficiency virus 1, LAI, H9, 168 h
How it was run: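 H9 cells in RPMI-1640/10% FCS given graded compound concentrations, then infected with a high inoculum of 6250 TCID50 HIV-1 LAI. Supernatant reverse transcriptase activity measured on day 7 post infection. EC50 taken as the concentration giving 50% reduction of viral replication.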

[4] = Stability of compound in complete culture medium assessed as compound degradation into 9-(2-Phosphonomethoxypropyl)-adenine after 24 hrs by HPLC analysis; assay type: physicochemical
How it was run: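 Compound diluted to 0.1 mM final in one of two media and incubated at 37 °C: RPMI-1640 with 10% heat-inactivated FCS, or CEM-SS cell extract (soluble proteins 3 mg/mL in 10 mM Tris-HCl pH 7.4, 140 mM KCl). Aliquots were taken over time, frozen at −80 °C, then run on C18 reverse-phase HPLC with on-line filtration, TEAB/acetonitrile gradient and 260 nm detection. Degradation products were identified by co-injection.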

[5] = tested on: Human immunodeficiency virus 1; test: Antiviral activity against HIV1 clade B isolate 2101 infected in human H9 cells assessed as inhibition of viral replication; assay type: functional, organism-based; conditions: Human immunodeficiency virus 1, clade B isolate 2101, H9; how it was run: as §2
[6] = tested on: Human immunodeficiency virus 1; test: Ratio EC50 for PMPA to compound for HIV1 clade C isolate 2914 infected in human H9 cells assessed as inhibition of viral replication; assay type: functional
[7] = tested on: Human immunodeficiency virus 1; test: Antiviral activity against HIV1 clade G isolate 3187 infected in human H9 cells assessed as inhibition of viral replication; assay type: functional, organism-based; conditions: Human immunodeficiency virus 1, clade G isolate 3187, H9; how it was run: as §2
[8] = tested on: Human immunodeficiency virus 1; test: Ratio EC50 for PMPA to compound for HIV1 clade B isolate 2101 infected in human H9 cells assessed as inhibition of viral replication; assay type: functional
[9] = tested on: Human immunodeficiency virus 1; test: Antiviral activity against HIV1 clade F isolate 2338 infected in human H9 cells assessed as inhibition of viral replication; assay type: functional, organism-based; conditions: Human immunodeficiency virus 1, clade F isolate 2338, H9; how it was run: as §2
[10] = Cytotoxicity against feline kidney CRFK cells up to 200 uM; assay type: cell-based, Felis catus; conditions: cat
How it was run: (§3)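 Uninfected confluent Vero, CrFK, HEL or HeLa cultures incubated with serial compound dilutions (up to 200 μM) for the same period as the antiviral assays. Minimal toxic concentration is the lowest giving microscopically detectable alteration of cell morphology.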

[11] = tested on: Human immunodeficiency virus 1; test: Antiviral activity against HIV1 clade C isolate 4110 infected in human H9 cells assessed as inhibition of viral replication; assay type: functional, organism-based; conditions: Human immunodeficiency virus 1, clade C isolate 4110, H9; how it was run: as §2
Influenza B virus = test: Antiviral activity against influenza B virus; assay type: functional, organism-based
Coxsackievirus B4 = test: Antiviral activity against Coxsackie virus B4 infected in HeLa cells assessed as inhibition of virus-induced cytopathic effect up to 200 uM measured on day 3 post infection by microscopic analysis; assay type: functional, organism-based; how it was run: as §1
[12] = Cytotoxicity against […]-activated human H9 cells on day 7 by MTT assay; assay type: cell-based
How it was run: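 Uninfected PHA-P-activated PBMC and H9 cells exposed to graded compound concentrations. Viability by MTT on day 7. CC50 from quadratic fit of % viability against concentration; triplicates.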

[13] = tested on: Human immunodeficiency virus 1; test: Antiviral activity against 125 TCID50 wild type HIV1 LAI infected in human H9 cells assessed as reduction in viral replication measured on day 7 post infection by reverse transcriptase activity; assay type: functional, organism-based; conditions: Human immunodeficiency virus 1, LAI, H9, 168 h
How it was run: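 PHA-P-activated PBMC (1.5 × 10^5; donor cells stimulated 3 days with 1 μg/mL PHA-P plus 5 IU/mL IL-2) or H9 cells (5 × 10^5) in RPMI-1640/10% FCS. Cells pre-treated 30 min with graded compound concentrations, then infected with HIV-1 LAI (100 or 125 TCID50). Supernatant RT activity read on day 7. EC50 from quadratic fit of % inhibition; triplicates, PBMC repeated with a second donor.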

Vero = test: Cytotoxicity against african green monkey Vero cells up to 200 uM; assay type: cell-based; conditions: chlorocebus sabaeus; how it was run: as §3
Human alphaherpesvirus 1 = test: Antiviral activity against Herpes simplex virus type 1 KOS infected in HEL cells assessed as inhibition of virus-induced cytopathic effect; assay type: functional, organism-based; conditions: Human alphaherpesvirus 1, KOS
How it was run: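 Confluent HEL cell monolayers inoculated with 100 CCID50 of virus. Compounds added after a 1–2 h adsorption period. Virus-induced cytopathic effect scored microscopically at 3 days post infection as % of untreated controls. EC50 derived from graphical plots.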

[14] = tested on: Human immunodeficiency virus 1; test: Antiviral activity against HIV1 clade A/E isolate 2165 infected in human H9 cells assessed as inhibition of viral replication; assay type: functional, organism-based; conditions: Human immunodeficiency virus 1, clade A/E isolate 2165, H9; how it was run: as §2
[15] = (§4) Cytotoxicity against human CEM cells; assay type: cell-based, CCRF-CEM; conditions: CCRF-CEM (CEM) cells
How it was run: (§5)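 Mock-infected CEM cells cultured alongside the anti-HIV assay with compound dilutions for 4 days at 37 °C. CC50 is the concentration inhibiting CEM cell proliferation by 50%.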

Hepatitis B virus [16] = test: Antiviral activity against Hepatitis B virus infected in human HepAD38 cells assessed as reduction in viral DNA level after 6 days by real time quantitative PCR analysis; assay type: functional, organism-based; conditions: HePAD38, 144 h
How it was run: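 Tetracycline-regulated HepAD38 cells (5 × 10^5) induced after 2–3 days by PBS wash and feeding with medium lacking tetracycline and G418, with or without compound. Medium changed at day 3. Intracellular HBV DNA quantified by TaqMan Q-PCR at day 6 post induction against a full-genome plasmid standard curve, expressed as % of untreated. Actives retested.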

[17] = tested on: Human immunodeficiency virus 1; test: Ratio EC50 for PMEA to compound for HIV1 clade C isolate 4110 infected in human H9 cells assessed as inhibition of viral replication; assay type: functional
How it was run: (§6)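 Ratio computed as EC50 of PMEA divided by EC50 of the test compound, both measured against the same clinical isolate in H9 cells.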

Hepatitis B virus [18] = test: Antiviral activity against Hepatitis B virus infected in human HuH7 cells assessed as reduction in viral DNA level treated day 3 to day 8 post transfection by real time quantitative PCR analysis; assay type: functional, organism-based; conditions: Huh-7
Hepatitis B virus [19] = test: Ratio EC50 for PMEA to compound for Hepatitis B virus infected in human HepAD38 cells assessed as reduction in viral DNA level after 6 days by real time quantitative PCR analysis; assay type: functional
[20] = tested on: Human immunodeficiency virus 1; test: Ratio EC50 for PMEA to compound for HIV1 clade A/E isolate 2165 infected in human H9 cells assessed as inhibition of viral replication; assay type: functional; how it was run: as §6
CCRF-CEM = test: as §4; assay type: cell-based; conditions: ccrf-cem; how it was run: as §5

| SMILES | inhibition [1] | EC50 [2] | EC50 [3] | EC50 [5] | EC50 [7] | EC50 [9] | Activity [10] | EC50 [11] | Activity (Influenza B virus) | inhibition (Coxsackievirus B4) | CC50 at 7 day [12] | EC50 [13] | Activity (Vero) | EC50 (Human alphaherpesvirus 1) | EC50 [14] | EC50 (Hepatitis B virus [16]) | other results |
| --- | --- | --- | --- | --- | --- | --- | --- | --- | --- | --- | --- | --- | --- | --- | --- | --- | --- |
| C[C@H](Cn1cnc2c(N)ncnc21)OCP(=O)([O-])[S-].[Na+].[Na+] (stereo partly specified) | inactive | 710 nM | 9700 nM | 470 nM | 120 nM | 200 nM | Non-toxic | 540 nM | inactive | inactive | > 100000 nM | 380 nM | Non-toxic | 169000 nM | 340 nM | 2800 nM | Activity [4]: 77%; Ratio EC50 [6]: 0.89; Ratio EC50 [8]: 0.51; CC50 [15]: > 250000 nM |
| Nc1ncnc2c1ncn2CCOCP(=O)([O-])[S-].[Na+].[Na+] (stereo unspecified) | inactive | 2770 nM | 17000 nM | 490 nM | 880 nM | 220 nM | Non-toxic | 450 nM | inactive | inactive | > 30000 nM | 1900 nM | Non-toxic | 40000 nM | 300 nM | 3000 nM | Ratio EC50 [17]: 6; EC50 (Hepatitis B virus [18]): 4500 nM; Ratio EC50 (Hepatitis B virus [19]): 1.5; Ratio EC50 [20]: 1.06; CC50 (CCRF-CEM): 233000 nM |
